Among the data in PubChem BioAssay AID1424 (The Scripps Research Institute Molecular Screening Center, 2008) are activation values, retold here.

In all, about 220,000 compounds went through this assay and about 390 (0.18%) were called active. The sample as a whole holds a higher share of actives than the screen did. Unmarked numbers belong to inactive results.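 How the source made its calls: active means activation above its plate's cutoff, the mean activation of test wells on that plate plus 3 SD (cut at about 19% in these data); inactive means the rest.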 Residues, ends and D or L forms follow the SMILES beside them. *: point of attachment. OPac = O=C(CO*)c1ccccc1; Bz = O=C(c1ccccc1)*

For the experiment, the system named is transient receptor potential cation channel N1 (TRPN1/NompC), Danio rerio. Nature of the experiment: zebrafish TRPN1 channel agonists, primary screen, cell-based, HEK293, calcium fluorescence (AID 1424).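 Further: 0% = DMSO alone and 100% = 87 µM carbachol.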 As to conditions: HEK293 zebrafish TRPN1-YFP, Fluo-8 calcium fluorescence; at 3 µM; hits give high values; 100% = response to 87 µM carbachol. In a few lines: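 Assay system: Zebrafish TRPN1-YFP in HEK293 cells | Incubation: Dye loading 1 h at 37 °C, then 30 min room temperature | Measured by: Kinetic Fluo-8 fluorescence, ex 470-495, em 515-575 nm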
Take `CN1CCN(NC(=O)c2ccc(S(=O)(=O)N3CCCCCC3)cc2)CC1`: the activation is 1.34%. With `CN(CC(=O)Nc1cccc(F)c1)CC(=O)Nc1cccc([N+](=O)[O-])c1`, the activation was 44.2% (active). Regarding `CC1=NN(c2cccc(Cl)c2)C(=O)C12CC(C)=C(C)CS2` (configuration not stated), the activation is -0.78%. Regarding `COc1ccc(OCCCn2cccc2/C=C2/C(=N)N3OC(C)=CC3=NC2=O)cc1`, the activation is 1.04%. For the molecule `CC(NC(=O)COC(=O)c1ccc2c(c1)OCO2)c1ccccc1` (configuration not stated), the activation is 1%. The same measure for `Cc1cc(C)cc(OCC(=O)O/N=C(\N)Cc2ccc([N+](=O)[O-])cc2)c1`: -1.73%; for `CCCCCc1ccc(-c2ccc(OCC)cc2)nc1`: 1.46%. As to `O=C(CNCc1ccc(Cl)cc1)Nc1cccc(C(=O)O)c1`, the activation is 0.21%. To `COc1cc(OC)cc(C(=O)N[C@H](C(=O)OCC(=O)NC(C)c2ccccc2)C(C)C)c1` (some centres not stated) belongs 46.5% (active); to `CC(C)CC(CC(C)C)=NNC(=O)c1ccc(CSc2nncn2C)cc1`, -0.24%; to `CCN(Cc1ccccc1)S(=O)(=O)c1cc(C(=O)O)ccc1OC`, -2.45%. Regarding `CC(C[N+](C)(C)C)OC(N)=O` (configuration not stated), the activation was 0.21%. Take `Cc1cc(C)c(S(=O)(=O)N2CCOCC2)cc1C`: the activation was -0.54%. The same measure for `CC1=NN(Cc2ccccc2)C(=O)/C1=C/c1ccc(N(C)C)cc1`: -3.57%; for `COCc1cc(=O)[nH]c(SC)n1`: 1.98%; for `COC(=O)c1cc(NC(=O)CN2CCN(C(C)=O)CC2)cc(C(=O)OC)c1`: 2.13%. Consider `CCOC12CC(C)(C)CC(C)(CC3=C1C(=O)CC(C)(C)C3)C2` (configuration not stated), for which the activation is 1.01%. To `O=C(NCCCN1CCN(c2ccc(F)cc2)CC1)Nc1ccc([N+](=O)[O-])cc1` belongs 10.4%; to `CC(=O)Nc1ccccc1C(=O)C(=O)Nc1ccc(F)cc1`, 0%; to `c1ccc2c(c1)OCCOCCOCCO2`, -2.17%. As for `CC(C)n1c(NCc2c[nH]c3ccccc23)nc2ccccc21`, the activation was -0.19%. For `CCCCC(=O)NNC(=S)NC(=O)C(c1ccccc1)c1ccccc1`, the activation is 84.8% (active).

For the molecule `COC(=O)/C(C#N)=C/c1occc1C`, the activation was 1.02%.

For the molecule `NC(=O)c1ccc(NC(=O)COC(=O)c2c3c(nc4ccccc24)/C(=C\c2ccc4c(c2)OCO4)CCC3)cc1`, the activation is 41.6% (active). On to `CCc1c(O)cc2n(c1=O)-c1ccccc1C2(C)C`, for which the activation is 1.3%.

`C/C=N/N(c1ccccc1)c1ccccc1`: the activation is 0.69%. To `Cc1ccc(N2C(=O)S/C(=C/c3cn(C)c4ccccc34)C2=O)cc1` belongs 1.3%; to `Cc1ccc(NC(=O)CN(C)CC(=O)Nc2cccc(F)c2)cc1[N+](=O)[O-]`, 8.52%. The same measure for `COc1ccccc1CSc1ncc(-c2ccc([N+](=O)[O-])cc2)[nH]1`: -2.17%. With `CC(=O)Nc1ccc(CN2CCN(Cc3ccc(F)c(F)c3)C(CCO)C2)cc1` (configuration not stated), the activation was 2.06%.

`NS(=O)(=O)c1ccc(NC(=O)COC(=O)c2ccc(Cl)nc2)cc1`: the activation is 1.46%. The same measure for `COc1cc(/C=C(\C#N)c2nc3c(s2)CC(C)CC3)ccc1O` (configuration not stated): 9.23%; for `CC(=O)c1sc(NC(=O)C2=NN(c3ccccc3)C(=O)CC2)nc1C`: 0.7%. To `O=C(CNC(=O)c1ccccc1)NCC(=O)OCC(=O)c1ccccc1` (Bz-Gly-Gly-OPac) belongs 1.5%; to `Cc1nc(=O)c(-c2ccccc2)c(C)n1-c1ccc(Br)cc1`, 1.06%. The same measure for `Cn1nnnc1-c1cc(Cl)cc(Cl)c1`: -0.59%; for `CCCc1nnc(SCC(=O)N2C(C)CCCC2C)n1CC` (configuration not stated): 37.6% (active).

Regarding `CCOc1cc2[nH]c(=O)n(Cc3ccc(C(=O)NCCCN4CCCC4=O)cc3)c(=O)c2cc1OCC`, the activation was -0.57%. The same measure for `COc1ccc(OCc2n[nH]c(=S)n2N)cc1`: 0.96%; for `CC(C)(C)c1cc(NC(=O)NN2CCOCC2)nn1-c1c(Cl)cc(Cl)cc1Cl`: 0.61%; for `Cc1ccc(O)c(NC(=S)NC(=O)COc2ccc(Br)cc2)c1`: 30.4% (active).

In the case of `Cc1ccc(N2CCN(S(=O)(=O)c3ccc(F)cc3)CC2)c(C)c1`, the activation was -1.18%. As to `Cc1onc(-c2ccccc2)c1C(=O)NNC(=S)NC(=O)c1ccc(F)cc1`, the activation was 13.6%. Consider `COc1ccc(OC)c(-c2c(=O)n(OCc3ccccc3Br)c3ccccc3[n+]2[O-])c1`, for which the activation is -1.72%. To `COC(=O)c1ccc(NC(=O)c2ccccc2NS(=O)(=O)c2ccccc2)cc1` belongs 19.8% (active). To `O=C(NCC(c1cccs1)N1CCOCC1)c1cc(-c2ccccn2)nc2ccccc12` (configuration not stated) belongs 1.98%; to `COc1ccc(C(=O)NC(=S)NNC(=O)CCc2ccccc2)cc1`, 12%. `O=C(NNC(=S)NCc1ccco1)C(c1ccccc1)c1ccccc1`: the activation is -0.07%.

As for `CCN1/C(=C/C(=S)Nc2ccccc2)Sc2ccccc21`, the activation is -1.89%. Turning to `CC(C)Cc1nc(Cl)c(C#N)c2c1CCC2`, the activation is -2.32%. The same measure for `CN=C1C=C/C(=N/N=c2\ccn(O)cc2C)C=C1C`: -3.14%; for `CCOc1ccc(NC(=O)c2ccccc2NS(C)(=O)=O)cc1`: 0.2%; for `Cc1ccc2[nH]cc(CCNC(=O)c3ccc([N+](=O)[O-])cc3)c2c1`: -0.48%. On to `CCOC(=O)CC1C(=O)NCCN1c1nc2c(C)cccn2c(=O)c1/C=C1\SC(=S)N(C(C)CC)C1=O` (configuration not stated), for which the activation was 23.3% (active). On to `COc1cc(OC)c(-n2cc(-c3ccc(Cl)cc3)[nH]c2=O)cc1Cl`, for which the activation was 32.6% (active). Regarding `Cc1c(Cl)cccc1NC(=O)Nc1ccc(C(=O)N2CCCC2)cc1`, the activation is -0.96%. To `CC(=O)c1ccc(N2CCN(S(=O)(=O)c3c(C)[nH]c(=O)[nH]c3=O)CC2)cc1` belongs 0.25%; to `COc1ccc(C(C)=O)cc1COc1ccc(Cl)c(C)c1`, 0.81%.

For `CCOc1cc(/C=C(\C#N)c2nc(-c3cccs3)c(NC(C)=O)s2)ccc1O`, the activation is 26.9% (active). To `COC(=O)c1ccc(CN2CCC(CO)(Cc3ccc(OC)cc3)CC2)cc1` belongs 4.67%; to `O=C(Cc1ncc(C(F)(F)F)cc1Cl)Nc1cccc(Br)c1`, 0.3%.

As for `COc1ccc(-c2cn(-c3ccc(OC)cc3)c(=S)[nH]2)cc1`, the activation is -0.09%.
